Laboratory results taken from ChEMBL document CHEMBL4699639, “Discovery of Novel 2-Aniline-1,4-naphthoquinones as Potential New Drug Treatment for Leber's Hereditary Optic Neuropathy (LHON)” (J Med Chem, 2020).
Active and inactive are the calls of the source. No cut-off for these calls is given here.

Legend:
[1] = system: HepG2; test: (§1) Suppression of rotenone-induced ATP depletion in human HepG2 cells assessed as rescue of ATP level at 5 uM incubated for 2 hrs by Celltiter-Glo assay relative to control; assay type: functional
How it was run: (§2)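 HepG2 cells seeded 10×10^3 per well in 1 g/L glucose, 2% FBS medium the day before. Switched to glucose- and FBS-free medium containing 10 µM rotenone, with compound added at the same time, 2 h at 37 °C. ATP read by CellTiter-Glo luminescence, normalized to DMSO cells without rotenone. Mean ± SEM of ≥3 independent runs. Complex III inhibitors, where used, at 50 nM.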

[2] = Suppression of rotenone-induced ATP depletion in human HepG2 cells incubated for 2 hrs by Celltiter-Glo assay; assay type: functional, cell-based; conditions: HepG2, 2 h; how it was run: as §2
[3] = as §1; assay type: functional; how it was run: as §2
[4] = system: SH-SY5Y; test: Cytotoxicity against human SH-SY5Y cells assessed as reduction in cell viability at 25 uM incubated for 24 hrs by Celltiter-blue assay; assay type: cell-based
How it was run: (§3)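 HepG2 or SH-SY5Y seeded 10×10^3 per well the day before in 1 g/L glucose medium with 2% FBS. Medium replaced with fresh 2% FBS, 1 g/L glucose medium containing compound (25 µM) for 24 h at 37 °C. CellTiter-Blue added for 4 h, fluorescence read at 560/590 nm. Viability given as % of vehicle/untreated cells. Mean ± SEM of ≥3 independent runs.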

[5] = system: HepG2; test: Suppression of rotenone-induced ATP depletion in human HepG2 cells assessed as rescue of ATP level at 5 uM incubated for 2 hrs in presence of complex III inhibitor myxothiazol by Celltiter-Glo assay; assay type: functional, cell-based; how it was run: as §2
[6] = system: HepG2; test: Suppression of rotenone-induced ATP depletion in human HepG2 cells assessed as rescue of ATP level at 5 uM incubated for 2 hrs in presence of complex III inhibitor antimycin by Celltiter-Glo assay; assay type: functional, cell-based; how it was run: as §2
[7] = system: HepG2; test: Cytotoxicity against human HepG2 cells assessed as reduction in cell viability incubated for 24 hrs by Celltiter-blue assay; assay type: cell-based; conditions: HepG2, 24 h
[8] = system: SH-SY5Y; test: Cytotoxicity against human SH-SY5Y cells assessed as reduction in cell viability incubated for 24 hrs by Celltiter-blue assay; assay type: cell-based
[9] = system: HepG2; test: Suppression of rotenone-induced ATP depletion in human HepG2 cells assessed as increase in rescue of ATP level at 0.1 to 1 uM incubated for 2 hrs by Celltiter-Glo assay; assay type: functional, cell-based; conditions: dose microM 0.1-1, time 2.0 hrs; how it was run: as §2
[10] = Cytoprotection against rotenone-induced C57BL/6J mouse retinal ganglion cells loss assessed as cell survival at 10 uM incubated for 24 hrs by Hoechst 33342 staining based counting method (reference value: 41%); assay type: functional; conditions: RGC, read-out: Activity
How it was run: (§4)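 Retinal explants from 6–8 month old female wild-type C57BL/6J mice, enucleated eyes placed in ice-cold HBSS. Explants incubated 24 h ex vivo in pre-warmed Neurobasal A with compounds in 0.1% DMSO, alone for toxicity or with 100 µM rotenone for activity. Hoechst 33342-stained nuclei (and anti-RBPMS-positive RGCs) counted in the central retina ganglion cell layer. Mean ± SEM, 1-way ANOVA with Tukey.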

[11] = Cytotoxicity against C57BL/6J mouse RGC cells at 20 uM incubated for 24 hrs by Hoechst 33342 staining based counting method; assay type: cell-based; how it was run: as §4
[12] = Suppression of rotenone-induced ATP depletion in human HepG2 cells assessed as rescue of ATP level incubated for 2 hrs by Celltiter-Glo assay relative to control; assay type: functional; design: concentration or dose not given beside the values; how it was run: as §2
[13] = Cytotoxicity against human HepG2 cells assessed as cell viability at 25 uM incubated for 24 hrs by Celltiter-blue assay relative to control; assay type: cell-based; conditions: read-out: Activity; how it was run: as §3
[14] = target: NAD(P)H dehydrogenase [quinone] 1 (Homo sapiens) (UniProt P15559); test: Substrate activity at NQO1 in human HepG2 cells assessed as reduction in cell viability by WST-1 assay; assay type: cell-based
Chain of NAD(P)H dehydrogenase [quinone] 1 (Homo sapiens) (P15559 whole entry): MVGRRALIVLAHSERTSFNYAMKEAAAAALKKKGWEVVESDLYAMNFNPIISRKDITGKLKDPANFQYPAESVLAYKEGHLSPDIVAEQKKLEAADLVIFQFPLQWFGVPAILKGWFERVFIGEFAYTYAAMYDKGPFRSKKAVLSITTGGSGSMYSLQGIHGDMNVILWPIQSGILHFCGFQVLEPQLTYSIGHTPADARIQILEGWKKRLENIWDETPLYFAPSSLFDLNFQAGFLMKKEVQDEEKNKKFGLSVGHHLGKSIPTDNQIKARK

[15] = Cytotoxicity against C57BL/6J mouse RGC cells assessed as reduction in number of cells at 50 uM incubated for 24 hrs by Hoechst 33342 staining based counting method; assay type: cell-based; how it was run: as §4
[16] = system: HepG2; test: Suppression of rotenone-induced ATP depletion in human HepG2 cells assessed as increase in rescue of ATP level at 1 uM incubated for 2 hrs by Celltiter-Glo assay; assay type: functional, cell-based; how it was run: as §2
[17] = system: HepG2; test: Cytotoxicity against human HepG2 cells assessed as cell reduction in cell viability at 25 uM incubated for 24 hrs by Celltiter-blue assay; assay type: cell-based; conditions: hepg2, 24 h; how it was run: as §3
[18] = system: SH-SY5Y; test: Cytotoxicity against human SH-SY5Y cells assessed as reduction in cell viability by WST-1 assay; assay type: cell-based
[19] = Cytotoxicity against […] assessed as reduction in cell viability by WST-1 assay; assay type: cell-based; conditions: r28
[20] = system: HepG2; test: Suppression of rotenone-induced ATP depletion in human HepG2 cells assessed as rescue of ATP level at 5 uM incubated for 2 hrs in presence of NQO1 inhibitor dicoumarol by Celltiter-Glo assay; assay type: functional, cell-based
[21] = system: HepG2; test: Suppression of rotenone-induced ATP depletion in human HepG2 cells assessed as rescue of ATP level at 5 uM incubated for 2 hrs in presence of NQO1 irreversible inhibitor ES936 by Celltiter-Glo assay; assay type: functional, cell-based
[22] = system: RGC; test: Cytoprotection against rotenone-induced C57BL/6J mouse retinal ganglion cells loss assessed as increase in cell survival at 3 uM incubated for 24 hrs by Hoechst 33342 staining based counting method; assay type: functional, tissue-based; conditions: in the assay text read “anti-RBPMS antibody staining” for “Hoechst 33342 staining”; how it was run: as §4
[23] = Cytotoxicity against C57BL/6J mouse RGC cells assessed as reduction in number of cells at 100 uM incubated for 24 hrs by Hoechst 33342 staining based counting method; assay type: cell-based; how it was run: as §4
[24] = target: NAD(P)H dehydrogenase [quinone] 1 (Homo sapiens) (UniProt P15559); test: Substrate activity at recombinant NQO1 (unknown origin) assessed as reduction in NADH level at 20 uM measured for 6 mins by microplate reader analysis
[25] = target: NAD(P)H dehydrogenase [quinone] 1 (Homo sapiens) (UniProt P15559); test: Substrate activity at NQO1 in human HepG2 cells assessed as reduction in cell viability in presence of NQO1 inhibitor dicoumarol by WST-1 assay; assay type: cell-based

Activity [24]	SMILES	EC50 [2] [µM]	Activity [4]	Activity [5]	Activity [6]	IC50 [7] [µM]	IC50 [8] [µM]	Activity [9]	Activity [12] [%]	viability at 24 h, 25 µM [13] [%]	Activity [14]	Activity [16]	Activity [18]	Activity [19]	Activity [25]	other results
Active	CSC1=C(Nc2ccc(F)c(C(F)(F)F)c2)C(=O)c2ccccc2C1=O	0.36	Toxic	inactive	inactive	30.5	> 100	Active	55.7	76.9	Active	Active	Non-Toxic	Non-Toxic	inactive	Activity [15]: Non-Toxic; Activity [17]: Toxic; Activity [20]: inactive; Activity [21]: inactive; Activity [22]: Active; Activity [23]: Toxic
inactive	CNC1=C(Nc2ccc(F)c(C(F)(F)F)c2)C(=O)c2ccccc2C1=O		Non-Toxic						14.7	95.8						
inactive	CNC1=C(Nc2ccccc2)C(=O)c2ccccc2C1=O		Non-Toxic													
Active	COC1=C(Nc2ccc(F)c(C(F)(F)F)c2)C(=O)c2ccccc2C1=O	0.46	Non-Toxic	inactive	inactive	> 100	> 100	Active	58.6	96.5	Active	Active	Non-Toxic	Non-Toxic	inactive	Activity [20]: inactive; Activity [21]: inactive
Active	O=C1C(Nc2ccc(F)c(C(F)(F)F)c2)=C(SC(F)(F)F)C(=O)c2ccccc21		Toxic						58.6	65.8	Active	Active	Non-Toxic	Non-Toxic	inactive	Activity [17]: Toxic

Continued, compound first:

SMILES	Activity [24]	EC50 [2] [µM]	Activity [4]	Activity [5]	Activity [6]	IC50 [7] [µM]	IC50 [8] [µM]	Activity [9]	Activity [12] [%]	viability at 24 h, 25 µM [13] [%]	Activity [14]	Activity [16]	Activity [18]	Activity [19]	Activity [25]	other results
NC1=C(Cl)C(=O)c2ccccc2C1=O																Activity [1]: inactive
COC1=C(OC)C(=O)C(CCCCCCCCCCO)=C(C)C1=O [IDEBENONE]		0.94	Toxic	inactive	inactive	64.5	15.9	Active	44.3	92.8						Activity [3]: 70%; viability at 10 µM [10]: 73%; Activity [11]: Toxic
CC1=C(CCCC(=O)NCCc2ccc(O)cc2)C(=O)c2ccccc2C1=O	inactive	0.8				> 100	76	Active								
O=C1C(Cl)=C(NCCC(F)(F)F)C(=O)c2ccccc21																Activity [1]: inactive
COC1=C(Nc2cccc(C(F)(F)F)c2)C(=O)c2ccccc2C1=O			Non-Toxic								Active	Active	Non-Toxic	Non-Toxic	inactive	Activity [3]: 70%
COC(=O)c1ccc(NC2=C(Cl)C(=O)c3ccccc3C2=O)cc1			Toxic													Activity [3]: 70%; Activity [17]: Toxic
CC1=C(Nc2ccc(F)c(C(F)(F)F)c2)C(=O)c2ccccc2C1=O		0.91	Non-Toxic	inactive	inactive	> 100	> 100	Active	52.6	101	Active	Active	Non-Toxic	Non-Toxic	inactive	Activity [20]: inactive; Activity [21]: inactive
